For eleven compounds, IC50, inhibition and Activity results are on record in ChEMBL document CHEMBL1126139 (J Med Chem, 1992).

For test [1], the target named is T1, Glycine receptor subunit alpha-1 (Rattus norvegicus, UniProt P07727).
T1 sequence (P07727 whole entry): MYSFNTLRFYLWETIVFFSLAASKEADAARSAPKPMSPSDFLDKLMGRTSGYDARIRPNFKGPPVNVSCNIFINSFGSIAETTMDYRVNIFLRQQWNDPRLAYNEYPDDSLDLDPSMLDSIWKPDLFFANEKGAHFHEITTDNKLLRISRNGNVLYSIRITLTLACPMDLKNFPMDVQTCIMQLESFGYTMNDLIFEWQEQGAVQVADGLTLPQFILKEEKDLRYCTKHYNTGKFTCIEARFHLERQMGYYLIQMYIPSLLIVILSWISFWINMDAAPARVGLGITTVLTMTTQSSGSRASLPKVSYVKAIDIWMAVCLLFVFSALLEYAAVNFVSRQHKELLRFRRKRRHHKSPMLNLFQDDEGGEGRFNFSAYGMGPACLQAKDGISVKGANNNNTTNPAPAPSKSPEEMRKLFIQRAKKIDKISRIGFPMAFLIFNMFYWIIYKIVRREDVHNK
Description: Inhibitory concentration required to inhibit [3H]strychnine binding to […] of rat spinal cord membranes.

A short description of test [2]: Ability to displace [3H]strychnine-sensitive glycine receptor binding to rat spinal cord membranes; at 100 uM.
The species entered for test [3] is Mus musculus. Description: Change in input resistance of cultured spinal cord neurons produced at a dose 1 mM. It is filed as functional.
For test [4], the species on record is Mus musculus. Description: Change in input resistance of cultured spinal cord neurons produced at a dose 100 uM. Format: functional.
The species entered for test [5] is Mus musculus. Description: Change in input resistance of cultured spinal cord neurons produced at a dose 1 mM+100 uM tetrodotoxin. Format: functional.
The target of test [6] is T1, Glycine receptor subunit alpha-1. Kind of test: Inhibitory concentration required to inhibit [3H]strychnine binding to […]. Summed up: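 [3H]Strychnine displacement; IC50 obtained by nonlinear curve fitting to a Langmuir isotherm.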
The species entered for test [7] is Mus musculus. Description: Change in input resistance of cultured spinal cord neurons produced at a dose 100 uM+100 uM tetrodotoxin. It is filed as functional.
Test [8] is filed under the species Mus musculus. Description: Change in input resistance of cultured spinal cord neurons produced at a dose 1 mM+100 uM strychnine. It is filed as functional.
For test [9], the species on record is Mus musculus. Kind of test: Change in input resistance of cultured spinal cord neurons produced at a dose 100 uM+100 uM bicuculline+3 uM tetrodotoxin. It is filed as functional.
The species entered for test [10] is Mus musculus. Description: Change in input resistance of cultured spinal cord neurons produced at a dose 1 mM+100 uM bicuculline+3 uMtetrodotoxin. It is filed as functional.
Test [11] is filed under the species Mus musculus. Description: Change in input resistance of cultured spinal cord neurons produced at a dose 100 uM tetrodotoxin. Format: functional.

With `C[C@@H](N)C(=O)O` [D-ALANINE], the IC50 in test [1] stood at 90.9 µM.

Compound `O=C(O)c1cc[nH]c1` came in with an inhibition in test [2] of 46%.

As to `O=C(O)C1CNC1`, the Activity in [3] was 83.1%; in [4] it was 9.4%; in [5], 71.7%; in [7], 10.7%; in test [8], 37.7%. The compound also showed an IC50 in [6] of 23.7 µM.

On to `O=C(O)C1CCNCC1` [ISONIPECOTIC ACID], for which the Activity in [3] is given as 73.6%; in test [4], 19.2%; in test [9], 3%; in test [10], 0.1%. The IC50 in [6] stood at 94.1 µM.

In the case of `O=C(O)C1=CCNC1`, the Activity in test [3] was 60.4%; in [11] it was 5.1%; in test [4] it was 22.7%; in test [5], 37.2%; in test [8] it was 4.7%. In addition, the IC50 in [6] worked out at 7.9 µM.

Consider `O=C(O)[C@@H]1CCCN1` (stereo in doubt; 8) [PROLINE], for which the IC50 in test [6] is 17.2 µM.

In the case of `C[C@H](N)C(=O)O` [ALANINE], the IC50 in [6] turned out to be 198 µM.

As for `NCCC(=O)O` [BETA-ALANINE], the IC50 in test [1] worked out at 11.6 µM.

For `O=C(O)C1CCN1` (stereo not given), in test [6], the IC50 was determined as 399 µM.

Consider `O=C(O)C1C=CCN1` (stereo not given), for which the IC50 in test [6] is 242 µM.

`O=C(O)[C@@H]1CCCN1` (stereo in doubt) [PROLINE] showed a concentration for half-maximal inhibition (IC50) in [6] of 414 µM.
